Measurements from ChEMBL document CHEMBL4270576, “Discovery of a benzenesulfonamide-based dual inhibitor of microsomal prostaglandin E2 synthase-1 and 5-lipoxygenase that favorably modulates lipid mediator biosynthesis in inflammation” (Eur J Med Chem, 2018).
The source made the active and inactive calls. No cut-off for these calls is given here.

What was measured:
Homo sapiens [1] = organism: Homo sapiens; experiment: Modulation of LO-mediated RvD5 level in human M2 macrophages derived from IL4-polarized human monocyte derived macrophages at 3 uM preincubated for 15 mins followed by Escherichia coli (O6:K2:H1) challenge for 90 mins by LC-MS/MS analysis
Method in brief: (§1)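 Monocytes differentiated 6 days with M-CSF (20 ng/ml), then polarized 48 h with IL-4 20 ng/ml (M2). Cells (2 × 10^6) in PBS/1 mM CaCl2 pre-incubated 15 min at 37 °C with 3 µM compound or 0.1% DMSO, then challenged with E. coli O6:K2:H1 (1:50) for 90 min. Lipid mediators extracted by SPE with deuterated internal standards and quantified by UPLC-MS/MS as % of vehicle.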

[2] = biological target: T1, Polyunsaturated fatty acid lipoxygenase ALOX12 (Homo sapiens) (UniProt P18054); experiment: Modulation of 12-LO-mediated 12-HETE level in human M2 macrophages derived from IL4-polarized human monocyte derived macrophages at 3 uM preincubated for 15 mins followed by Escherichia coli (O6:K2:H1) challenge for 90 mins by LC-MS/MS analysis; method in brief: as §1
T1 sequence (whole entry): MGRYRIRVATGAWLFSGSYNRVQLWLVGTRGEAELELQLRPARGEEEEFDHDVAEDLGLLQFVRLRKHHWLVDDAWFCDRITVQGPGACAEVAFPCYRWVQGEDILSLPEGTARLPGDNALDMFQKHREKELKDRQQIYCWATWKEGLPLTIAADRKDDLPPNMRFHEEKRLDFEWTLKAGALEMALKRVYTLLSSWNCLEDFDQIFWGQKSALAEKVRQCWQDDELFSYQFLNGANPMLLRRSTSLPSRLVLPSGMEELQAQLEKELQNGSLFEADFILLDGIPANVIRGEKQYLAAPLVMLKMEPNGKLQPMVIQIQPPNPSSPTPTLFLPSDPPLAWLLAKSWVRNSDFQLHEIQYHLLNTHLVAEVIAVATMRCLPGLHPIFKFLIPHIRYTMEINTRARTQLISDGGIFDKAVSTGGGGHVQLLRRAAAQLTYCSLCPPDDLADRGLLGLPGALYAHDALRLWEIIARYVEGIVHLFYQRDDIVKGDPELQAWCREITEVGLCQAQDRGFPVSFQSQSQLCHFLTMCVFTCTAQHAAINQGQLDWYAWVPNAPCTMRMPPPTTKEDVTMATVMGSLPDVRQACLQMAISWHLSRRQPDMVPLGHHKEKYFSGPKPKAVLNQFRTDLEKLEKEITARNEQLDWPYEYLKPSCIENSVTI

Cyclooxygenase = Cyclooxygenase (Homo sapiens, UniProt P35354+P23219); experiment: Modulation of COX1/2-mediated PGF2a level in human M1 macrophages derived from LPS/IFNgamma-polarized human monocyte derived macrophages at 3 uM preincubated for 15 mins followed by Escherichia coli (O6:K2:H1) challenge for 90 mins by LC-MS/MS analysis; format: protein assay; conditions: 1.5 h
Method in brief: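 Monocytes differentiated 6 days with GM-CSF (20 ng/ml) in RPMI/10% FCS, then polarized 48 h with LPS 100 ng/ml plus IFN-γ 20 ng/ml (M1). Cells (2 × 10^6) in PBS with 1 mM CaCl2 pre-incubated 15 min at 37 °C with 3 µM compound or 0.1% DMSO, then E. coli O6:K2:H1 (1:50) for 90 min. Methanol with deuterated standards added; SPE; UPLC-MS/MS; expressed as % of vehicle.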

Homo sapiens [3] = organism: Homo sapiens; experiment: Modulation of LO-mediated MaR1 level in human M2 macrophages derived from IL4-polarized human monocyte derived macrophages at 3 uM preincubated for 15 mins followed by Escherichia coli (O6:K2:H1) challenge for 90 mins by LC-MS/MS analysis; method in brief: as §1
[4] = biological target: T1, Polyunsaturated fatty acid lipoxygenase ALOX12 (Homo sapiens); experiment: Modulation of 12-LO-mediated 12-HEPE level in human M2 macrophages derived from IL4-polarized human monocyte derived macrophages at 3 uM preincubated for 15 mins followed by Escherichia coli (O6:K2:H1) challenge for 90 mins by LC-MS/MS analysis; method in brief: as §1
Mus musculus = experiment: Antiinflammatory activity in zymosan induced CD-1 mouse model of inflammation assessed as reduction in leukocyte recruitment in air pouch at 10 mg/kg, ip preincubated for 30 mins followed by zymosan challenge and measured after 4 hrs by trypan blue staining-based burker's chamber method; format: functional, organism-based
Method in brief: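 Air pouch formed by s.c. injection of 2.5 mL sterile air in CD-1 mice; on day 6, 10 mg/kg i.p. (2% DMSO/saline) given 30 min before 1 ml 1% w/v zymosan into the pouch. After 4 h, exudate collected with 1 ml saline and centrifuged; leukocytes counted in Burker chamber; LTB4 in supernatant by ELISA (ng/mL). n=6 mice per group.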

Activity (Homo sapiens [1]): 134%
Activity [2]: 151%
Activity (Cyclooxygenase): 142%
Activity (Homo sapiens [3]): 141%
Activity [4]: 140%
Compound: O=C(O)c1ccc(N(Cc2cccc(OCc3ccccc3)c2)S(=O)(=O)c2ccc(-c3ccccc3)cc2)cc1
Activity (Mus musculus): Active
